Consider 17 compounds from ChEMBL document CHEMBL3585244, “Click Chemistry in Lead Optimization of Boronic Acids as β-Lactamase Inhibitors” (J Med Chem, 2015).

In one assay the test system is Pseudomonas aeruginosa. The assay is described as follows: (§1) Inhibition of Pseudomonas aeruginosa beta-lactamase PDC3 expressed in Escherichia coli BL21 (DE3) RP CodonPlus incubated for 5 mins before nitrocefin substrate addition by spectrophotometry. The following applies: TDE = time-dependent effect. The method, boiled down: (§2)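 PDC-3 from P. aeruginosa 18SH subcloned in pET 24a, expressed in E. coli BL21(DE3) RP CodonPlus (37 °C, 0.5 mM IPTG at A600 0.6), purified by isoelectric focusing and FPLC.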

Assay [1] in a line: as §1. An outline of the steps:
as §2

The next assay relates to Enterobacter cloacae. As to the kind of experiment: (§3) Inhibition of Enterobacter cloacae beta-lactamase P99 expressed in Escherichia coli AS226-51 incubated for 5 mins before nitrocefin substrate addition by spectrophotometry. The following applies: TDE = time-dependent effect. The method, boiled down: (§4)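 P99 expressed from pCS980 in E. coli AS226-51, grown in SOB with kanamycin at 37 °C and induced with 0.5 mM IPTG at A600 0.6. Purified by preparative isoelectric focusing, gel filtration and cation exchange. Inhibitor preincubated with enzyme for 5 min in 10 mM PBS pH 7.4 at room temperature. […] Ki = IC50/(1+[S]/Km).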

Assay [2] in a line: as §3. An outline of the steps:
as §4

Assay [3] is described as follows: Inhibition of beta-lactamase P99 (unknown origin) expressed in Escherichia coli DH10B assessed as cefotaxime MIC at 4 ug/ml by agar dilution method. An outline of the steps:
(§5)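 MICs by cation-adjusted Mueller-Hinton agar dilution following CLSI standards. E. coli DH10B carried blaPDC-3 (from P. aeruginosa 18SH) or blaP99 subcloned in pBC SK(-). Cefotaxime was varied from 0 to 64 µg/ml, with boronate held constant at 4 µg/ml.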

Assay [4] has as its system Escherichia coli. As to the kind of experiment: Potentiation of cefotaxime-induced antimicrobial effect against wild type Escherichia coli DH10B assessed as cefotaxime MIC at 4 ug/ml by agar dilution method. The class given is functional.
Assay [5] is described as follows: Inhibition of beta-lactamase PDC-3 (unknown origin) expressed in Escherichia coli DH10B assessed as cefotaxime MIC at 4 ug/ml by agar dilution method. The method, boiled down: as §5
The test system of assay [6] is Escherichia coli. As to the kind of experiment: Antimicrobial activity against wild type Escherichia coli DH10B by agar dilution method. The class given is functional. An outline of the steps:
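MICs by cation-adjusted Mueller-Hinton agar dilution following CLSI standards. The E. coli DH10B host carried no β-lactamase gene.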

Assay [7] relates to Escherichia coli. The assay is described as follows: Antimicrobial activity against wild type Escherichia coli DH10B producing beta-lactamase PDC3 by agar dilution method. The class given is functional. The method, boiled down:
(§6)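 E. coli DH10B carrying bla genes in pBC SK(-) vector; MICs in µg/mL by agar dilution on cation-adjusted Mueller-Hinton agar per CLSI standards.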

Assay [8] concerns Escherichia coli. The assay is described as follows: Antimicrobial activity against wild type Escherichia coli DH10B producing beta-lactamase P99 by agar dilution method. The class given is functional. The method, boiled down: as §6

Molecules are shown by their SMILES. pIC50, pKi: −log10 of the molar value. Values after ≈ are worked out from the molar mass of the structure shown. Where only a bound is given, the exact number is not on record here.

For `CC(C)(O)c1cn(C[C@H](NC(=O)Cc2cccs2)B(O)O)nn1`, the time-dependent effect entry in the assay with Pseudomonas aeruginosa is “tde”. The pIC50 was 6.60 in [1] and 6.38 in [2]. Further, the inhibition result in the assay on Enterobacter cloacae is “tde”.

Consider `O=C(Cc1cccs1)N[C@@H](Cn1cc(-c2cccc(C(=O)O)c2)nn1)B(O)O`, for which the MIC was 4 µg/mL in assay [3], less than 0.125 µg/mL with Escherichia coli [4] and 1 µg/mL in assay [5]. The time-dependent effect entry in the assay with Pseudomonas aeruginosa was “tde”. In addition, the negative logarithm of the IC50 (pIC50) is 7.17 in assay [1] and 7.08 in [2]. Besides, the pKi is 8.10 in [1] and 7.85 in assay [2]. For the same compound, the inhibition result in the assay on Enterobacter cloacae is “tde”.

In the case of `O=C(Cc1cccs1)N[C@@H](Cn1ccnn1)B(O)O`, in the assay on Pseudomonas aeruginosa, the time-dependent effect entry was “tde”. In addition, in assay [1], the pIC50 is 5.89 and the pKi is 6.79. Besides, in the assay with Enterobacter cloacae, the inhibition result was “tde”. In [2], the pIC50 is 6.10 and the pKi is 6.87.

With `O=C(Cc1cccs1)N[C@@H](Cc1cccc(C(=O)O)c1)B(O)O`, the MIC in assay [3] was 4 µg/mL; in the assay with Escherichia coli [4], less than 0.125 µg/mL; in assay [5], 4 µg/mL. In the assay on Pseudomonas aeruginosa, the time-dependent effect entry is “tde”. For the same compound, the negative-log IC50 (pIC50) in assay [1] is 6.82; in assay [2] it was 7.00. Further, the figures for the pKi in assay [1] and in [2] were 7.89 and 7.82, respectively. Besides, the inhibition entry in the assay on Enterobacter cloacae was “tde”.

Consider `O=C(Cc1ccccc1)N[C@@H](Cn1cc(C(=O)O)nn1)B(O)O`, for which the time-dependent effect entry in the assay with Pseudomonas aeruginosa was “tde”. Moreover, the pIC50 in [1] was 6.64; in [2], 6.96. Further, the inhibition entry in the assay on Enterobacter cloacae is “tde”.

`O=C(Cc1cccs1)N[C@@H](Cn1cc(-c2ccccc2)nn1)B(O)O`: the time-dependent effect result in the assay on Pseudomonas aeruginosa is “tde”. Besides, the pIC50 in assay [1] was 6.52; in assay [2], 6.49. Besides, the inhibition result with Enterobacter cloacae is “tde”.

For the compound `Nc1cccc(-c2cn(C[C@H](NC(=O)Cc3ccccc3)B(O)O)nn2)c1`, in the assay on Pseudomonas aeruginosa, the time-dependent effect entry was “tde”. The figures for the pIC50 in assay [1] and in assay [2] were 6.40 and 6.22, respectively. The inhibition result in the assay with Enterobacter cloacae is “tde”.

As for `O=C(Cc1ccccc1)N[C@@H](Cn1cc(-c2ccccc2)nn1)B(O)O`, the time-dependent effect result in the assay on Pseudomonas aeruginosa is “tde”. The pIC50 in assay [1] was 6.52; in assay [2] it was 6.82. For the same compound, the inhibition entry in the assay on Enterobacter cloacae is “tde”.

`CC(C)(O)c1cn(C[C@H](NC(=O)Cc2ccccc2)B(O)O)nn1`: in the assay with Pseudomonas aeruginosa, the time-dependent effect result is “tde”. Further, the results for the pIC50 in [1] and in assay [2] were 5.93 and 6.18, respectively. Further, the inhibition result in the assay on Enterobacter cloacae was “tde”.

As to `CC(=O)N[C@@H](Cn1cc(C(C)(C)O)nn1)B(O)O`, in the assay on Pseudomonas aeruginosa, the time-dependent effect result is “tde”. In addition, the pIC50 in assay [1] was 4.74; in assay [2] it was 4.15. In addition, in the assay with Enterobacter cloacae, the inhibition result was “tde”.

As for `O=C(Cc1cccs1)N[C@@H](Cn1cc(C(=O)O)nn1)B(O)O`, the MIC in assay [3] is 2 µg/mL; in the assay with Escherichia coli [4], less than 0.125 µg/mL; in [5], 0.5 µg/mL. For the same compound, the time-dependent effect entry in the assay on Pseudomonas aeruginosa was “tde”. In addition, the values for the pIC50 in assay [1] and in [2] were 7.46 and 6.85, respectively. Besides, the values for the pKi in assay [1] and in [2] were 8.40 and 7.64, respectively. Further, in the assay with Enterobacter cloacae, the inhibition entry is “tde”.

For the compound `Nc1cccc(-c2cn(C[C@H](NC(=O)Cc3cccs3)B(O)O)nn2)c1`, the time-dependent effect result with Pseudomonas aeruginosa is “tde”. Moreover, the pIC50 in assay [1] is 6.55; in assay [2] it was 6.44. In addition, in the assay on Enterobacter cloacae, the inhibition entry was “tde”.

For `CC(=O)N[C@@H](Cn1cc(C(=O)O)nn1)B(O)O`, the time-dependent effect entry in the assay on Pseudomonas aeruginosa was “tde”. In addition, the pIC50 in assay [1] is 5.30; in assay [2] it was 4.57. In addition, the inhibition entry in the assay on Enterobacter cloacae is “tde”.

Turning to `CO/N=C(\C(=O)N[C@@H]1C(=O)N2C(C(=O)O)=C(COC(C)=O)CS[C@H]12)c1csc(N)n1` [CEFOTAXIME], the MIC against Escherichia coli [6] is less than 0.125 µg/mL; with Escherichia coli [7], 16 µg/mL (≈ 35.1 µM); in the assay with Escherichia coli [8] it was 16 µg/mL (≈ 35.1 µM).

For `O=C(Cc1cccs1)NCB(O)O`, the MIC in [3] is 2 µg/mL; in the assay on Escherichia coli [4], less than 0.125 µg/mL; in assay [5] it was 2 µg/mL. For the same compound, the time-dependent effect result in the assay with Pseudomonas aeruginosa is “tde”. The pIC50 in assay [1] was 5.48; in [2], 5.57. Besides, the negative logarithm of the Ki (pKi) in assay [1] was 6.39; in assay [2] it was 6.35. Also, in the assay on Enterobacter cloacae, the inhibition entry was “tde”.

`CC(=O)N[C@@H](Cn1cc(-c2ccccc2)nn1)B(O)O`: the time-dependent effect result in the assay with Pseudomonas aeruginosa was “tde”. For the same compound, the pIC50 in assay [1] was 5.03; in assay [2], 4.88. The inhibition result in the assay on Enterobacter cloacae is “tde”.

With `O=C(Cc1ccccc1)N[C@@H](Cn1cc(-c2cccc(C(=O)O)c2)nn1)B(O)O`, the time-dependent effect result in the assay with Pseudomonas aeruginosa is “tde”. In addition, the pIC50 in [1] is 6.92; in [2] it was 6.96. Moreover, the inhibition result in the assay on Enterobacter cloacae is “tde”.

The pIC50 is the negative decadic logarithm of the IC50, by convention in mol/L. Read a low pIC50 as a large IC50. What is called pKi is the Ki on a negative log10 scale, so that one unit is a factor of ten.
